Non-standard residues stand in square brackets, D forms with d. Nap = naphthalene (naphthaline) capping group; Lys(Me3) = C[N+](C)(C)CCCC[C@H](N)C(=O)O; Ada = adamantane cap

Data set [1] is described as follows: Transmission electron microscopy. As to conditions: TEM, PBS; for morphology after self-assembly: pH = 7.4, above CMC, samples prepared at 25°C, uranyl acetate stain. In kind it is physicochemical. In short, it runs like this:
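Samples were prepared in PBS at 25°C and applied to carbon-coated copper grids. Excess liquid was blotted with filter paper, and samples were negatively stained with uranyl acetate. Grids were dried overnight in a desiccator and imaged at 200 kV.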

In data set [2] the test system is C-LytA (C-terminal moiety of the pneumococcal cell-wall amidase LytA). Description: Isothermal titration calorimetry. In kind it is binding, Streptococcus pneumoniae. As to conditions: ITC; in words, as compared to Fmoc-K' itself. In short, it runs like this:
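Recombinant C-LytA was expressed in E. coli BL21(DE3), induced with 0.3 mM IPTG at 16°C for 16–18 h, purified on Q Sepharose, eluted with 2% choline, and dialysed into PBS to remove choline. It was a dimer by gel filtration and ultracentrifugation. ITC was run in PBS at 16°C with ligand at pH 7.4, both solutions degassed by centrifugation. Ligand was titrated into the protein cell (0.4 μL, then 19 × 2 μL injections, 120 s apart, stirred at 1000 rpm). Ka came from a one- or two-site binding fit.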
A general note: In ITC the heat of successive injections is recorded.

Setting [3] is: pH = 7.4, 1.25 mmol/L, 1.08 wt% (Figure 2 legend).

Take “AdaGFFYKKK'-NH2 (Ada-GFFYKK[Lys(Me3)]-NH2) [Compound 1]”: in data set [1] (pH = 7.4, 1.09 wt%), the “average diameter of nanoparticles” value is on record as “around 153 nm”. For the same substance, the morphology after self-assembly result in data set [1] is listed as “nanoparticle morphology”. Also, the “association constant (Ka) with C-LytA compared to Fmoc-K'” value in data set [2] is “far higher association constant”.

In the case of “NapGFFYKKK'-NH2 (Nap-GFFYKK[Lys(Me3)]-NH2) [Compound 2]”, in data set [1], the morphology after self-assembly entry is on record as “uniform nanofibers”. In data set [1] (setting [3]), the length of nanofibers result is reported as “several microns” and the width of nanofibers entry is recorded as “around 75 nm”. Besides, in data set [2], the “association constant (Ka) with C-LytA compared to Fmoc-K'” value is “far higher association constant”.

For the origin of these results see paper PMC4197414 (Scientific Reports, 2014).
